# Screening data from PubChem.
# Exocytosis inh – LAMP-1 surface exposure blockers, TALL-104 cells – cell-based, flow cytometry, MLPCN library, primary screen; TALL-104 LAMP-1 surface exposure; cells stimulated with thapsigargin and PMA; inhibition, % at 10 µM; 360,000 compounds, 0.66% hits; AID 651702, 2012;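 active = inhibition above about 55%, limit read from the data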
# T cell HTS – modulators of CD8 T cell-vesicle binding, primary screen, mouse 2C CD8+ T cells, flow cytometry; 2C CD8+ T cell-vesicle binding; active compounds read low; response (vesicle binding), % at 7 µM; 330,000 compounds, 0.068% hits; AID 2052, 2009;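 active = response, share of CD8 T cells binding vesicles, and their 90th percentile fluorescence all below set limits, cut at about 80% in these data, passing the limit was not always enough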;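 also: values below 100% mean blocked vesicle binding to the CD8+ T cells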
#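 Assay system – 2C mouse CD8+ T cells · Also added – QL9-loaded Drosophila micro-vesicles · Timing – Cell–vesicle co-incubation 1.5 h at 37 °C, staining 20 min on ice · Signal – flow cytometry of vesicle-bound cells · Measure – percent CD8+ FL2 mean versus row control · Controls – Peptide-free naked vesicles (low) and QL9 vesicles with 0.7% DMSO vehicle (high)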
# rCAG RNA binder – binders of r(CAG) RNA repeats, primary screen, biochemical, fluorescence; r(CAG) RNA repeat, TO-PRO-1 dye displacement fluorescence; inhibition, % at 3 µM; 370,000 compounds, 1.3% hits; AID 651821, 2012;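 active = inhibition above the plate cutoff, the mean of all test compounds on that plate plus 3 SD, cut at about 35% in these data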;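 also: 0% = DMSO alone and 100% = 100 µM mitoxantrone as full dye displacement; higher means more dye released from RNA so lower well fluorescence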
# V-ATPase pH – regulators of yeast V-ATPase proton pumping, primary screen, pHLuorin cytosolic pH fluorescence; S. cerevisiae; response, % at 10 µM; 350,000 compounds, 0.37% hits; AID 504577, 2011; in the data active = response mostly above about 7.3%, no sharp cut-off; inactive = mostly below about 5.4%; also: actives read high
# Beta2AR agonist – beta2AR agonists driving receptor internalization, primary screen, cell-based, FAP fluorogen, flow cytometry. 340,000 compounds, 0.43% hits. AID 504454, 2011. Am2.2-beta2AR cells. response, % (no concentration beside the values);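 active = response above a set limit, near 3 SD of response in nonfluorescent compounds, cut at about 42% in these data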
# Target sequence (P07550 whole entry, looked up): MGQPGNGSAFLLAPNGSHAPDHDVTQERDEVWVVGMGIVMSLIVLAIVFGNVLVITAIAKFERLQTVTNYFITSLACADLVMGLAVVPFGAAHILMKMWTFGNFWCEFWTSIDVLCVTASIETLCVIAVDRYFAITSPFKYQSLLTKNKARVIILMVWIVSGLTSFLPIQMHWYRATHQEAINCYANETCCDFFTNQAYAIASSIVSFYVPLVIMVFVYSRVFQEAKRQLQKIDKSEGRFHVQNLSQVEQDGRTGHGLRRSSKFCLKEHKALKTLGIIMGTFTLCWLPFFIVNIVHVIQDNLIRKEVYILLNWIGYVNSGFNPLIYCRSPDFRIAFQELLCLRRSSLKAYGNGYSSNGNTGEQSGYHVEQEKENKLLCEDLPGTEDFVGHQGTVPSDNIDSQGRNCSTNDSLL
# MPTP block – mitochondrial permeability transition pore inhibitors, primary screen, biochemical, isolated mouse mitochondria, absorbance. Ca2+ swelling absorbance, 30 min. AID 602449, 2012. inhibition, % at 10 µM. 360,000 compounds, 1.4% hits;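 active = inhibition of 50% or more, scaled per plate between neutral and stimulator controls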;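 also: 0% = DMSO wells given calcium and 100% = 1 mM EGTA wells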
# MPTP counter – fluorescence retest of MPTP screen hits in isolated mitochondria, single concentration | shares compounds with MPTP block | membrane potential, Rhodamine 123 fluorescence | inhibition, % at 10 µM | 5,000 compounds, 78% hits; in the data active = inhibition above about 22%;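 also: 0% = DMSO vehicle and 100% = positive control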
# MPTP swell DR – mitochondrial permeability transition pore inhibitors, dose response, biochemical, absorbance, uHTS hits | shares compounds with MPTP block | isolated mitochondria swelling | IC50, µM | 780 compounds, 58% hits; in the data active = IC50 below about 20 µM
# MPTP counter DR – fluorescent counter-screen in isolated mitochondria, dose response, counter-screen for MPTP inhibitor project, biochemical, fluorescence, uHTS hits | AID 651564, 2012 | IC50, µM | isolated mitochondria counterscreen, fluorescence read-out | 780 compounds, 49% hits | shares compounds with MPTP block; in the data active = IC50 below about 80 µM
# Active calls of the source: *; i = inactive; . = not tested or not shown. An excerpt weighted towards active compounds, which were near 3.8% of everything screened.
SMILES,Exocytosis inh,T cell HTS,rCAG RNA binder,V-ATPase pH,Beta2AR agonist,MPTP block,MPTP counter,others
CCN1/C(=C/C=C/C=C/c2sc3ccccc3[n+]2CC)Sc2ccccc21,.,852,.,.,.,.,.,
O=[N+]([O-])c1ccc2nc(SCc3ccccc3Cl)sc2c1,-1,530,.,5,1,98*,68*,
COC(=O)[C@]12C[C@H](CC(=O)NCc3ccc(OC)c(OC)c3)C(=O)N(Cc3cccc4ccccc34)C1=C[C@H](COCc1ccccc1)O[C@@H]2C,.,.,14,.,.,.,.,
CCCCCCC[C@@H](C/C=C/CCC(=O)O)OC,9,230,9,1,1,2,.,
CC1(C)CC(=O)C(C(C2=C(O)CC(C)(C)CC2=O)c2ccc(Br)s2)C(=O)C1 (configuration not stated),12,936,4,5,22,73*,80*,
O=C(N/N=C/c1cccc(O)c1)c1ccccc1O,-8,66,0,0,9,2,.,
O=C(Nc1nc2ncccn2c1-c1ccc(C(F)(F)F)cc1)c1ccc(F)cc1,.,.,1,.,.,.,.,
O=C(Nc1ccc(F)cc1)C(Sc1nc2ccccc2[nH]1)c1ccccc1 (configuration not stated),20,328,6,-2,11,97*,87*,
COCCNc1nc2c(c(=O)n(C)c(=O)n2C)n1Cc1cccc(C(F)(F)F)c1,0,362,-3,2,2,82*,71*,
O=C(Nc1ccc(F)cc1)C1C(c2ccccc2)C1(Cl)Cl (configuration not stated),-16,146,0,-1,4,92*,90*,
Cc1ccc(OCCCCNC2CCCC(C)C2C)c(C)c1 (configuration not stated),10,260,7,1,14,60*,-1,
CSc1ccc2c(c1)N(CCC1CCCCN1C)c1ccccc1S2 (configuration not stated),9,88,8,0,32,85*,-22,MPTP swell DR=4.8*;MPTP counter DR=56*
O=C(NC(NC(=S)Nc1ccccc1)C(Cl)(Cl)Cl)c1cccc(Cl)c1 (configuration not stated),1,168,14,.,2,96*,77*,
O=C(COc1ccc(C(=O)c2ccccc2)cc1)NC1CCCCC1,-5,260,-5,0,2,3,.,
COc1ccc(-c2cc(C(=O)NCC(c3ccccc3)N(C)C)c3ccccc3n2)cc1OC (configuration not stated),6,137,-3,1,19,1,.,
Nc1nc2ccc(Cl)cc2cc1C(=O)NCCc1c[nH]c2ccccc12,-1,.,.,.,.,84*,91*,
COc1cc(NC(=O)CSc2ncnc3c2cnn3Cc2ccccc2)cc(OC)c1,5,253,8,-4,-8,54*,28*,
Cc1ccc(OCCC(=O)Nc2ccc(F)c(Cl)c2)cc1,-4,396,-3,1,-10,67*,64*,
Cc1cccc(NC(=O)Nc2cccc(C#N)c2)n1,5,i,5,0,-9,0,.,
CCN1/C(=C/C=C/c2sc3ccccc3[n+]2CC)Sc2ccccc21,75*,168,.,-2,-13,136*,84*,
Cn1nc(C(F)(F)F)c(-c2ccc(F)cc2)c1NC(=O)c1ccco1,2,i,-3,-3,20,4,.,
CNCc1ccccc1Sc1cccc2ccccc12,12,253,6,-4,11,93*,20*,
O=C(NC[C@@H]1CC[C@@H](Cc2ccc(-c3ccccc3)cc2)O1)Nc1ccc(Br)cc1,14,.,7,0,-6,60*,96*,
CCc1cc2c(nc1CC)CCCN2S(=O)(=O)c1ccccc1,.,.,-1,.,.,.,.,
Cc1ccc(-c2csc(N3CCC(NS(=O)(=O)c4ccc5c(c4)OCCO5)CC3)n2)cc1,8,217,14,5,1,95*,95*,
